The record followed here is ChEMBL document CHEMBL2390820, “3-Biphenylimidazo[1,2-a]pyridines or [1,2-b]pyridazines and analogues, novel Flaviviridae inhibitors” (Eur J Med Chem, 2013).

Series [1] can be described thus: Selectivity index, ratio of CC50 for MDBK cells to EC50 for BVDV NADL infected in MDBK cells assessed as inhibition of progeny infectious viral particle production.
The nature of series [2]: Antiviral activity against LZ37-resistant BVDV NADL assessed as inhibition of viral replication. It counts as functional, Bovine viral diarrhea virus 1-NADL. An outline of the steps: (§1)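 MDBK cells were seeded at 5 × 10³/well in MEM-FCS and held 24 h at 37 °C in 5% CO₂. Medium was replaced with 5-fold serial compound dilutions, then BVDV NADL (drug-selected resistant variant) at MOI 2. CPE was read by the MTS method at OD 490 nm, and % CPE was calculated. EC50 is the concentration giving 50% protection from virus-induced CPE, by linear interpolation.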

Series [3] concerns Bovine viral diarrhea virus 1-NADL. Briefly: Selectivity ratio of EC50 for BPIP-resistant BVDV NADL to EC50 for wild type BVDV NADL. It counts as functional.
The nature of series [4]: Antiviral activity against BVDV NADL infected in MDBK cells assessed as inhibition of viral RNA synthesis by RT-qPCR analysis. It counts as functional, cell-based, Bovine viral diarrhea virus 1-NADL. The conditions noted are these: Bovine viral diarrhea virus isolates and strains.
Series [5] can be described thus: Cytotoxicity against human Huh5-2 cells assessed as growth inhibition after 3 days by MTS assay. It counts as cell-based, Huh-5-2. The method, boiled down:
(§2)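 MDBK or Huh 5-2 cells were seeded at 5 × 10³/well in MEM-FCS, with serial compound dilutions added 24 h later. Cells proliferated 3 days at 37 °C, then metabolic activity was read by MTS/PMS. CC50 is the concentration inhibiting proliferation of exponentially growing cells by 50%, by linear interpolation.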
Background: Tetrazolium assays rely on reduction of a dye to a coloured formazan, in cell work by metabolically active cells.

Series [6] is described as follows: Selectivity index, ratio of CC50 for MDBK cells to EC50 for BVDV NADL infected in MDBK cells. The method, boiled down:
(§3)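 Selectivity index is the ratio of CC50 from the 3-day MTS/PMS proliferation assay to EC50 in the same cell line. For Huh 5-2 the EC50 is from the luciferase replicon assay; for MDBK it is from the MTS CPE assay.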

The nature of series [7]: Antiviral activity against BPIP-resistant BVDV NADL assessed as inhibition of viral replication. The class given is functional, Bovine viral diarrhea virus 1-NADL. An outline of the steps: as §1
Series [8] can be described thus: Selectivity index, ratio of CC50 for Huh5-2 cells to EC50 for HCV genotype 1b infected in Huh5-2 cells. Also noted: species or system Huh-5-2. The method, boiled down: as §3
In series [9] the test system is Bovine viral diarrhea virus 1-NADL. Briefly: Selectivity ratio of EC50 for LZ37-resistant BVDV NADL to EC50 for AG110-resistant BVDV NADL. The class given is functional.
Series [10] can be described thus: Selectivity index, ratio of CC50 for MDBK cells to EC50 for BVDV NADL infected in MDBK cells assessed as inhibition of viral RNA synthesis.
Series [11] can be described thus: Antiviral activity against AG110-resistant BVDV NADL assessed as inhibition of viral replication. The class given is functional, Bovine viral diarrhea virus 1-NADL. An outline of the steps: as §1
Series [12] in a line: Selectivity ratio of EC50 for BVDV NADL infected in MDBK cells assessed as inhibition of progeny infectious viral particle production to EC50 for BVDV NADL infected in MDBK cells assessed as inhibition of viral RNA synthesis. It counts as functional, Bovine viral diarrhea virus 1-NADL.
The next series deals with MDBK. The series is described as follows: (§4) Antiviral activity against BVDV NADL infected in MDBK cells assessed as inhibition of virus-induced cytopathic effect formation after 5 days by MTS assay. It counts as functional, cell-based. The settings on record: Bovine viral diarrhea virus 1-NADL. The method, boiled down: (§5)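 MDBK cells were seeded at 5 × 10³/well in MEM-FCS and held 24 h at 37 °C, 5% CO₂. Medium was replaced with 5-fold serial compound dilutions, then BVDV inoculum was added at MOI 2. CPE was read by MTS as OD at 490 nm. EC50 is the concentration giving 50% protection against virus-induced CPE, by linear interpolation.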

Series [13] in a line: as §4. It counts as functional, cell-based, Bovine viral diarrhea virus 1-NADL. The settings on record: Bovine viral diarrhea virus isolates and strains, 120 h. The method, boiled down:
as §5

The nature of series [14]: Cytotoxicity against MDBK cells assessed as growth inhibition after 3 days by MTS assay. It counts as cell-based, Bos taurus. The settings on record: cattle. An outline of the steps: as §2
In series [15] the test system is Bovine viral diarrhea virus 1-NADL. Briefly: Selectivity ratio of EC50 for LZ37-resistant BVDV NADL to EC50 for wild type BVDV NADL. It counts as functional.
For series [16] the test system is unchanged. Briefly: Selectivity ratio of EC50 for AG110-resistant BVDV NADL to EC50 for wild type BVDV NADL. The class given is functional.
A further series has as its system Hepatitis C virus. The series is described as follows: Antiviral activity against HCV genotype 1b infected in Huh5-2 cells assessed as inhibition of viral replication after 4 days by luciferase reporter gene assay. The class given is functional, organism-based, Hepacivirus hominis, Huh-5-2. The conditions noted are these: Hepatitis C virus, genotype 1b, Huh-5-2, 96 h. An outline of the steps: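 Huh 5-2 cells carrying the HCV subgenomic luciferase replicon were seeded at 5 × 10³/well with compound and incubated 4 days at 37 °C. Medium was removed and luciferase activity quantified. EC50 is the minimum concentration reducing replicon-driven luciferase signal by 50%.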

Series [17] in a line: Antiviral activity against BVDV NADL infected in MDBK cells assessed as inhibition of progeny infectious viral particle production. The settings on record: Bovine viral diarrhea virus isolates and strains. The class given is functional, cell-based, Bovine viral diarrhea virus 1-NADL.

Converted amounts (≈) assume the structure as drawn.

Usually EC50 stands for the concentration that produces a half-maximal response. What is called CC50 is the concentration at which the toxic effect on the cells reaches its halfway point. With `Fc1ccc(-c2nc3ccc(Sc4ccccc4)cn3c2-c2cccc(-c3ccccc3)c2)cc1`, the “Ratio CC50/EC50” value in [1] was 19; in series [6], above 50; in series [8], above 1; in series [10], 37. For the same molecule, the EC50 in series [2] is 8.8 µg/mL (≈ 18.6 µM); in [4], 2.7 µg/mL (≈ 5.71 µM); in [7], 6 µg/mL (≈ 12.7 µM); in [11] it was 3.9 µg/mL (≈ 8.25 µM); in series [13] it was 2 µg/mL (≈ 4.23 µM); with Hepatitis C virus, above 106 µg/mL. Further, the concentration for a half-maximal effect (EC50) in series [17] was found to be 8 µg/mL (≈ 16.9 µM). Moreover, the Ratio EC50 in series [3] stood at 1.5; in [9], 2; in series [12] it was 2; in series [15], 2.2; in series [16] it was 0.9. For the same molecule, the CC50 at 72 h in [5] was above 106 µg/mL; in series [14] it was above 100 µg/mL. Moreover, the inhibition entry with MDBK is “Dose-dependent effect”.
